Source: ChEMBL document CHEMBL1134337, “Behavioral approach to nondyskinetic dopamine antagonists: identification of seroquel” (J Med Chem, 2001)

Tests used:
Mus musculus [1] = assay: Antagonism of apomorphine induced climbing was determined in female swiss -Webster mice after (i.p.) +SKF525A administration of 2.5 mg/kg; assay type: functional; details: route intraperitoneal
In short: (§1)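 Female Swiss-Webster mice (about 20 g) were fasted about 24 h, then given test compound or vehicle ip or po (N = 20 per group). Vehicle was 0.5% w/w hydroxypropylmethylcellulose with 0.1% w/w Tween 80 in water. After 30 min, mice received apomorphine HCl 1.25 mg/kg sc. At 13 min, each mouse was watched for 1 min; score was mean of highest and lowest rung of 27. Groups were compared with vehicle by Student's t-test.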

Mus musculus [2] = assay: Antagonism of apomorphine induced climbing was determined in female swiss -Webster mice after (i.p.) +SKF525A administration of 20 mg/kg; assay type: functional; details: route intraperitoneal; in short: as §1
Mus musculus [3] = assay: Antagonism of apomorphine induced climbing was determined in female swiss -Webster mice after (po) administration of 10 mg/kg; assay type: functional; in short: as §1
Mus musculus [4] = assay: Antagonism of apomorphine induced climbing was determined in female swiss -Webster mice after (ip) administration of 5 mg/kg; assay type: functional; in short: as §1
Mus musculus [5] = assay: Antagonism of apomorphine induced climbing was determined in female swiss -Webster mice after (p.o.) +SKF525A administration of 20 mg/kg; assay type: functional; details: route oral; in short: as §1
Mus musculus [6] = assay: Antagonism of apomorphine induced climbing was determined in female swiss -Webster mice after (p.o.) +SKF525A administration of 10 mg/kg; assay type: functional; details: route oral; in short: as §1
Mus musculus [7] = assay: Antagonism of apomorphine induced climbing was determined in female swiss -Webster mice after (ip) administration of 2.5 mg/kg; assay type: functional; in short: as §1
Mus musculus [8] = assay: Antagonism of apomorphine induced climbing was determined in female swiss -Webster mice after (p.o.) +SKF525A administration of 5 mg/kg; assay type: functional; details: route oral; in short: as §1
Mus musculus [9] = assay: Antagonism of apomorphine induced climbing was determined in female swiss -Webster mice after (ip) administration of 10 mg/kg; assay type: functional; in short: as §1
Mus musculus [10] = assay: Antagonism of apomorphine induced climbing was determined in female swiss -Webster mice after (ip) administration of 20 mg/kg; assay type: functional; in short: as §1
Mus musculus [11] = assay: Antagonism of apomorphine induced climbing was determined in female swiss -Webster mice after (po) administration of 20 mg/kg; assay type: functional; in short: as §1
Mus musculus [12] = assay: Antagonism of apomorphine induced climbing was determined in female swiss -Webster mice after (po) administration of 5 mg/kg; assay type: functional; in short: as §1
[13] = biological target: D(2) dopamine receptor (Rattus norvegicus) (UniProt P61169); assay: Binding affinity at dopamine receptor D2 from rat by spiropiperidone displacement.
In short: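 D2 receptor binding was read as % displacement of spiropiperidone, with test compound at 1000 nM unless stated otherwise. IC50 values used at least five concentrations per compound in triplicate. Each value is the mean of two replicate experiments differing by 5% or less.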

Mus musculus [14] = assay: Antagonism of apomorphine induced climbing was determined in female swiss -Webster mice after (i.p.) +SKF525A administration of 5 mg/kg; assay type: functional; details: route intraperitoneal; in short: as §1
Mus musculus [15] = assay: Antagonism of apomorphine induced climbing was determined in female swiss -Webster mice after (i.p.) +SKF525A administration of 10 mg/kg; assay type: functional; details: route intraperitoneal; in short: as §1

D(2) dopamine receptor (Rattus norvegicus), sequence (P61169 whole entry): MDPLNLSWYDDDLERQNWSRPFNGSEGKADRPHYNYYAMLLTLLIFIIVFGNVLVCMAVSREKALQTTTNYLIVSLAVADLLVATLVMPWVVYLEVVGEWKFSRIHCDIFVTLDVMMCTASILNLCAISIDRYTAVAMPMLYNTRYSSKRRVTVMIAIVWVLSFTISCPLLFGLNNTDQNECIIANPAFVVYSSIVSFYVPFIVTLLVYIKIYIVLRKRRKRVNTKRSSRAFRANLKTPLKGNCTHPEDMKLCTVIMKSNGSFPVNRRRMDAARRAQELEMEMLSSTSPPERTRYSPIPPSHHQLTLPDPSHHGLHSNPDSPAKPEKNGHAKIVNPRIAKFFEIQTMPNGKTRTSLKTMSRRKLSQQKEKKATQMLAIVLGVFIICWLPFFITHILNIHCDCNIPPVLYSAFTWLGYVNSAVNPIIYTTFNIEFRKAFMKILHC

% displacement of spiropiperidone [13]: 35%
Compound: CN1CCN(C2=Nc3ccccc3Sc3ccccc32)CC1
Activity (Mus musculus [1]): 23 | Activity (Mus musculus [2]): 3 | Activity (Mus musculus [3]): 8 | Activity (Mus musculus [4]): 14 | Activity (Mus musculus [5]): 9 | Activity (Mus musculus [6]): 18 | Activity (Mus musculus [7]): 21 | Activity (Mus musculus [8]): 23 | Activity (Mus musculus [9]): 3 | Activity (Mus musculus [10]): 0 | Activity (Mus musculus [11]): 0 | Activity (Mus musculus [12]): 21 | Activity (Mus musculus [14]): 21 | Activity (Mus musculus [15]): 18
